Compound activity from PubChem BioAssay.
Only some compounds are listed: those with a hit (about 3.9% of all), similar ones and a draw of the others.
Rad51 HR inh = blocks human Rad51 in homologous recombination | inhibition, % at 10 µM | hRad51 DNA strand exchange, fluorescence dequenching | Q06609 | 200,000 tested, 0.085% active;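 active = inhibition above 40% at the single screening dose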
Target sequence (Q06609 whole entry, looked up): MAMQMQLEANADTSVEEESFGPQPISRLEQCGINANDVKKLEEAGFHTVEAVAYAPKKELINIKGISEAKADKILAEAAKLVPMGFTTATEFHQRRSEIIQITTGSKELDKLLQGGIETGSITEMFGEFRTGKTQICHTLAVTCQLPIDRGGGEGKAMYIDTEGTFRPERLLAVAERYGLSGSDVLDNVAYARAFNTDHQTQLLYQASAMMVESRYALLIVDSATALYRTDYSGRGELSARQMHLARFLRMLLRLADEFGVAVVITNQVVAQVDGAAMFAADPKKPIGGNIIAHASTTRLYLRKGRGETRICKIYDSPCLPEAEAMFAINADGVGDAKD
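Test system: preformed human Rad51 ssDNA filaments; also added: Donor/quencher-labelled 47-bp dsDNA substrate; doses: 10 µM final, single point; times: 37 °C 15-min filament assembly, 30-min compound preincubation, 15-min exchange; detection: FRET fluorescence dequenching, excitation 485 nm, emission 520 nm; read-out basis: Fluorescence-based percent inhibition, control- and blank-normalised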
FLuc act counter = firefly luciferase counter-screen for stimulation assays; P08659; ATPlite luciferase biochemical, luminescence, 10 min; 0 = ATP-free wells, 1 = DMSO control; activation factor at 10 µM; 200,000 tested, under 10 active; AID 1027;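 active = luciferase activation factor, scaled between plate controls, of at least 2 with compound at 10 µM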
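System: Luciferase/luciferin detection reagent, cell-free biochemical luciferase assay | Medium: PBS buffer for ATP | Dosing: Test compounds dosed from 2 mM stocks in 100% DMSO | Timing: 10 min at ambient temperature | Signal: Luminescence measurement of luciferase light output | Evaluation: Luciferase activation, seen as luminescence increase over controls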
APP 5'UTR act = activates APP 5'UTR luciferase reporter | SH-SY5Y APP 5'UTR luciferase reporter, luminescence; zero percent = DMSO vehicle wells | activation, % at 2 µM | 190,000 tested, 1% active | AID 1276;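 active = activation above a set limit, based on mean plus 3 SD of controls, cut at about 140% in these data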
STAT1 activator = STAT1 signaling activation; activation (% of control), % at 5.5 µM; NIH 3T3 STAT1-luciferase reporter, IFN-gamma, luminescence; 100% = IFN-gamma alone, no compound; AID 932; 200,000 tested, 2.6% active;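 active = activation above the screen-wide mean activation plus 3 SD, cut at about 130% in these data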
NF-kB expr up = NF-kB expression increase, human neuronal cells; NF-kB reporter expression; hits give high values; fold change at 12.5 µM; 190,000 tested, 1.6% active; AID 1239; in the data active = fold change above about 3.3
FLuc inh counter = inhibits firefly luciferase, flagging false hits in luciferase inhibition screens; inhibition, % at 10 µM; ATPLite firefly luciferase biochemical luminescence, 10 min; 200,000 tested, 1.5% active; P08659; AID 1006;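 active = inhibition above about 50% when tested at 10 µM, limit read from the data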
STAT1 activ conf = STAT1 activation, confirmation assay; shares compounds with STAT1 activator; NIH 3T3 STAT1-luciferase reporter, IFN-gamma potentiation, luminescence; 100% = IFN-gamma EC80 alone, no compound; activation (% of control), % at 5.7 µM; 1,200 tested, 97% active; AID 1262;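 active = activation above a set limit carried over from the earlier primary STAT1 screen, cut at about 140% in these data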
NFkB act STAT1ct = counter-screen for STAT1 activators: NF-kappaB activation | 1,200 tested, 43% active | activation (% of control), % at 5.7 µM | HEK293T NF-kB luciferase reporter, TNF-alpha stimulated, luminescence; 100% = TNF-alpha with vehicle only | AID 1306 | shares compounds with STAT1 activator;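 active = activation above the mean of solvent-only control wells plus 3 SD, set per campaign, cut at about 130% in these data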;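 also: TNF-alpha given at a submaximal dose yielding about 80% of full reporter signal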
STAT3 act STAT1c = counter-screen for STAT1 activators: human STAT3 activation | U3A cells STAT3-luciferase reporter, IL-6, luminescence; cells lack STAT1; 100 = IL-6 alone, no compound effect | shares compounds with STAT1 activator | activation (% of control), % at 5.7 µM | 1,200 tested, 46% active | AID 1316;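 active = activation above the solvent-only control well mean plus 3 SD, set per plate batch, cut at about 110% in these data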;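 also: higher means more STAT3 reporter activation so hits are non-selective activators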
Hits are given with their value; – = inactive; · = no result shown.

SMILES	Rad51 HR inh	FLuc act counter	APP 5'UTR act	STAT1 activator	NF-kB expr up	FLuc inh counter	STAT1 activ conf	NFkB act STAT1ct	STAT3 act STAT1c
Cc1nn(-c2ccc(C(=O)O)cc2)c(N)c1-c1ccccc1	·	–	–	160	4.9	–	200	140	139
COc1ccc(-c2nc3ccccc3c(=O)n2CCOc2cccc(C)c2C)cc1	–	–	–	–	–	–	·	·	·
C=C(C)CN(CC)C(=O)CCc1nnc(CCCc2ccccc2)o1	·	–	–	154	–	–	172	–	123
Cc1ccc2nc(NC(=O)c3ccc(Cl)s3)sc2c1	–	–	–	152	5.3	–	249	138	–
CC(/C=N/NC(=O)c1sc(N)nc1C)=C\c1ccccc1	–	–	–	153	–	–	146	–	–
Cc1ccccc1NC(=O)c1ccccn1	–	·	·	·	·	·	·	·	·
O=C(O)c1ccc(NCc2nc3ccccc3n2Cc2ccccc2)cc1	–	·	·	·	·	·	·	·	·
CCCCNC(=O)Nc1nc2ccccc2s1	–	–	148	152	–	–	186	–	116
CN(C)c1ccc(/C=N/N2CCN(c3ccccn3)CC2)cc1	–	·	·	·	·	·	·	·	·
Cc1cccc(C(=O)N/N=C/c2ccc3c(c2)OCO3)n1	–	–	–	–	–	–	·	·	·
CCCC(=O)OCC(=O)Nc1ccc(N=Nc2ccccc2)cc1	–	–	–	155	4.7	–	189	137	117
CC(C)(C)C(=O)c1cnc(Nc2ccccc2Cl)s1	–	–	–	158.1	5.1	–	204.3	–	111.0
CC1=CN2C(=N)/C(=C/c3ccco3)C(=O)N=C2S1	–	–	136	206	7.7	92	310	167	120
COc1ccc2nc(/N=C(\N)NC(=O)N3c4ccccc4Sc4ccccc43)nc(C)c2c1	–	–	–	–	–	–	·	·	·
CCc1ccccc1N1C(=O)[C@@H]2Cc3ccccc3CN2C1=O	–	·	·	·	·	·	·	·	·
COc1ccc2c(c1)CC/C2=N\OC(=O)c1cccc(C)c1	–	–	–	165.3	5.87	78.5	183.1	136.8	–
CCNC(=O)NC(=O)C(C)OC(=O)CNS(=O)(=O)c1c(Cl)cc(Br)cc1Cl (stereo not drawn)	–	–	–	–	–	–	·	·	·
COC(=O)CN1C(=O)[C@@H]2[C@H](C1=O)[C@@H]1CC(C(=O)OC)=C[C@@H](C(=O)OC)[C@@H]3C1=C(C(=O)[C@]3(C)NC(=O)c1ccccc1)[C@@H]2C	–	·	·	·	·	·	·	·	·
Oc1ccc(Br)cc1-c1cc(-c2ccccc2F)[nH]n1	–	–	–	–	–	–	·	·	·
CCC(=O)Nc1nc(N)n(-c2ccccc2)n1	–	–	–	–	–	–	·	·	·
O=C(CCn1cnc2ccccc2c1=O)Nc1cccc(Cl)c1Cl	–	–	–	–	–	–	·	·	·
CCOc1ccc(NC(=O)C2CCCN(C)C2)cc1 (stereo not drawn)	–	·	·	·	·	·	·	·	·
O=C(/C(C=Nc1ccc(Br)cc1)=C(/O)c1ccco1)C(F)(F)F	–	–	170.9	165.6	5.72	65.7	200.8	–	–
Cc1cccc(NC(=O)c2cnc3sccn3c2=O)n1	–	·	–	–	·	·	·	·	·
Cc1cc(C)n(-c2ccc(C(=O)Nc3ccccn3)cc2)n1	–	–	142	156	4.1	65	181	–	–
SMILES	Rad51 HR inh	FLuc act counter	APP 5'UTR act	STAT1 activator	NF-kB expr up	FLuc inh counter	STAT1 activ conf	NFkB act STAT1ct	STAT3 act STAT1c
CCc1ccc(NC(=O)c2ccccc2Br)cc1	·	–	–	155	4.2	–	177	138	–
Cc1nc(Sc2ccc(Br)cc2)c(C#N)c(C)c1[N+](=O)[O-]	–	·	·	·	·	·	·	·	·
Oc1cccc(O)c1O	–	·	·	·	·	·	·	·	·
CCc1cc2c(=O)n(CC(C)C)cnc2s1	·	–	–	–	–	–	·	·	·
CCOC(=O)c1sc(NC(=O)c2sccc2C)cc1C	–	–	154	152	12	–	252	–	–
COc1ccc2oc(-c3ccco3)cc(=O)c2c1	–	–	–	160	–	59	183	–	–
CC(=Nc1ccc(O)cc1)c1sc2ccccc2c1O	–	–	171	170	13	–	230	150	–
COC(=O)c1sc2nc3c(cc2c1N)CCCC3	·	–	164	165	8.2	60	227	148	–
CCC(=O)Nc1nc(-c2ccc3c(c2)OCCO3)cs1	–	–	146.6	152.7	7.13	–	212.4	144.9	–
Cn1c(SCC(=O)Nc2cc(=O)n(C)c(=O)n2C)nnc1-c1cccs1	·	–	·	·	·	–	·	·	·
CC(=O)c1sc(Nc2cccc(C)c2)nc1C	–	–	–	–	–	–	·	·	·
CC(C)CC(=O)Nc1ccc2nn(-c3ccccc3)nc2c1	·	–	179	177	6.3	–	224	149	–
CC(=O)/C=C(\C)Nc1ccc(-c2cnc(-c3ccccc3)o2)cc1	–	–	–	180.1	4.8	–	186.3	–	–
N#C/C(=C\c1cccs1)C(=O)Nc1nccs1	–	–	–	207	4.1	75	229	150	114
COc1ccccc1NC(=S)N/N=C/c1cccc(C)c1	–	–	–	–	–	–	·	·	·
COc1ccc2c(c1)CC/C2=N\OC(=O)c1ccccc1C	–	–	152.6	159.3	5.9	74.7	181.5	134.4	–
COc1ccc(-n2ncc3c(NCc4ccco4)ncnc32)cc1	–	–	–	162.2	–	–	185.2	138.0	114.5
CCN(C(=O)COC(=O)/C=C/c1c(C)nn(Cc2ccc(C)cc2)c1C)C1CCS(=O)(=O)C1 (stereo not drawn)	–	–	–	–	–	–	·	·	·
Cc1ccc(C(=O)Nc2ccc(-c3csc(C)n3)cc2)cc1	–	–	185.6	163.5	–	–	187.5	–	–
CCOC(=O)/C(=N\Nc1ccc(Br)cc1)N1CC(C)OC(C)C1 (stereo not drawn)	–	·	·	·	·	·	·	·	·
CN(C)c1ccc(/C=N/n2c(COc3ccccc3)n[nH]c2=S)cc1	–	–	–	–	–	–	·	·	·
Cc1cc(-c2ccccc2)nc(=O)[nH]1	–	–	–	–	–	–	·	·	·
COP1(=O)C=C[C@H](N(Cc2ccccc2)S(=O)(=O)c2ccccc2[N+](=O)[O-])[C@@H](C)O1 (stereo partly drawn)	–	·	·	·	·	·	·	·	·
Cc1cc2c(N)cccc2nn1	–	–	–	–	–	–	·	·	·
Cc1ccc(N=Nc2c(N)nn(-c3ccccc3)c2N)cc1	–	–	–	155	6	–	180	138	–
Cc1cccc(C)c1NC(=O)C1(N2CCN(C(=O)c3ccco3)CC2)CCCCC1	·	–	–	–	–	–	·	·	·
CC1=NN(c2ccccc2)C(=O)/C1=C/N(C)C	–	·	·	·	·	·	·	·	·
